Results: PubChem BioAssay
Inconclusive results are not listed. The source made the active and inactive calls.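 The calls were made as follows, unless noted: active = viability at or below 27.92% in each of two runs, the all-compound median minus 4 SD; inconclusive = no clear call, values can overlap the other calls; inactive = the rest.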

Legend:
[1] = OD615 S. cerevisiae growth inhibition, permissive medium, pilot counter-assay, permissive growth control for S. cerevisiae lifespan shortening project (AID 705;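 active = growth inhibition above 25% in both replicates, a cutoff set 3 SD above the mean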); details: OD615, 24 h, at 10 µM, hits give high values
In short: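 System – S. cerevisiae with engineered DeaD lifespan system · Buffer or medium – SC raffinose/galactose permissive medium · Schedule – cells pre-grown 4 h, then 24 h compound exposure, 30 °C humidified · Technique – culture turbidity as optical density at 615 nm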

[2] = Restrictive medium S. cerevisiae growth inhibition, OD615, pilot screen of yeast lifespan reduction project, restrictive growth control (AID 706;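 active = growth inhibition above a set limit, 3 SD over mean compound inhibition, in both replicates, cut at about 43% in these data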;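 also: modified DeaD lifespan yeast strain shifted to restrictive glucose medium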); details: OD615, 48 h, at 10 µM, hits give high values
In short: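 Material: engineered S. cerevisiae DeaD strain / Medium: glucose-based CSMM-D restrictive medium / Compound: single dose of 10 µM compound final, 0.25% DMSO / Timing: 4 h pre-incubation, 48 h exposure at 30 °C / Technique: OD615 absorbance reading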

[3] = viability gain of MRP-1-high H69AR cells under doxorubicin, pilot screen, MRP-1 activator project, CellTiter-Glo, duplicate (AID 807;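 active = viability increase at or above a cutoff of the median across tested compounds plus 3 SD, cut at about 8.5% in these data, passing the limit was not always enough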;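 also: compound pretreatment 18-22 h then 72 h combined with doxorubicin; 0% = doxorubicin alone and 100% = vehicle without doxorubicin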); details: H69AR viability with doxorubicin, CellTiter-Glo luminescence; at 10 µM; hits give high values
[4] = growth suppression of beta-catenin knockout HCT116, pilot screen, human colon tumor cells (AID 823;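 active = cell viability at or below a set limit in both duplicate runs, the limit being the all-compound median minus 4 SD, cut at about 23% in these data, passing the limit was not always enough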;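 also: 0% = wells killed by 20 µM Hyamine and 100% = untreated DMSO cell wells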); details: CellTiter-Glo, 60 h, at 10 µM, hits give low values
[5] = growth suppression of PTEN-deleted HCT116, pilot screen, cell-based, HCT116 clonal line, CellTiter-Glo (AID 824); details: 60 h, at 10 µM, hits give low values;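 also: 0% = 20 µM Hyamine control and 100% = vehicle cell control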
[6] = inhibitors of the yeast RAM network, pilot screen, dse1pr::URA3 reporter, 5-FOA selection (AID 869;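 active = inhibition over a set limit, the all-compound mean plus 3 SD, in both replicate runs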;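 also: 0% = DMSO wells with no growth and 100% = 10 µM 1-NA-PP1 with full growth; RAM network block rescues cells from 5-FOA so hits raise OD615 growth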); details: S. cerevisiae dse1pr::URA3 5-FOA growth, OD615, 2 d; at 10 µM; hits give high values; strain carries analog-sensitive mutant Cbk1 kinase
[7] = RAM signaling pathway blockade in yeast – S. cerevisiae, Pdr1DBD-CYC8 efflux-inhibited sensitized strain, primary screen (AID 1298;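 active = RAM network inhibition above 8.4% in each of two replicates, 3 SD over the compound average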;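 also: 0% = DMSO untreated cells without growth and 100% = 10 µM 1-NA-PP1 full growth; higher means more yeast growth rescued from 5-FOA killing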); details: S. cerevisiae cbk1-as DSE1-URA3 strain, 5-FOA growth OD615, 2 d; at 50 µM; hits give high values

O=C(c1ccccc1)C(Sc1ncn[nH]1)c1ccccc1 (stereo unspecified)
inactive: growth inhibition [1] -8.75% | growth inhibition [2] 0.305% | viability increase [3] 5.4% | viability [4] 92.5% | viability [5] 85.7% | inhibition [6] 1.1% | RAM network inhibition [7] 2.92%

Cc1nc2sc(C(c3ccco3)N3CCC(Cc4ccccc4)CC3)c(O)n2n1 (stereo unspecified)
inactive: growth inhibition [1] 0.165% | growth inhibition [2] 4.34% | viability increase [3] 0.64% | viability [4] 95.2% | viability [5] 91.4% | inhibition [6] 1.14% | RAM network inhibition [7] 9.02%

CC(=O)/C(C(=N)N1CCN(C(c2ccccc2)c2ccccc2)CC1)=C(\C)O
inactive: growth inhibition [1] -2.42% | growth inhibition [2] -7.72% | viability increase [3] -2.93% | viability [4] 102% | viability [5] 91.2% | inhibition [6] -0.395% | RAM network inhibition [7] 2.41%

COC(=O)c1coc(-c2ccc(C)cc2)c1C(=O)OC
inactive: growth inhibition [1] -4.24% | growth inhibition [2] 2% | viability increase [3] 0.08% | viability [4] 88.6% | viability [5] 95.9% | inhibition [6] 0.11% | RAM network inhibition [7] 3.96%

COc1ccc(NC(=O)C2CCCN2S(=O)(=O)c2ccc3c(c2)CCC(=O)N3)cc1Cl (stereo unspecified)
inactive: growth inhibition [1] -1.44% | growth inhibition [2] -23.7% | viability increase [3] -2.9% | viability [4] 90.8% | viability [5] 87.7% | inhibition [6] 1.18% | RAM network inhibition [7] 1.9%

CN(CCCC(=O)Nc1nccs1)S(=O)(=O)c1ccc(Cl)cc1
inactive: growth inhibition [1] -0.375% | growth inhibition [2] 0.355% | viability increase [3] -1.24% | viability [4] 110% | viability [5] 97.7% | inhibition [6] 1.51% | RAM network inhibition [7] 0.41%

CCOC(=O)Cn1c(=O)oc2cc(S(=O)(=O)NC3CCCc4ccccc43)ccc21 (stereo unspecified)
inactive: growth inhibition [1] -9.8% | growth inhibition [2] -15.4% | viability increase [3] -0.67% | viability [4] 88.3% | viability [5] 92.2% | inhibition [6] 4.13% | RAM network inhibition [7] 3.75%

COC(=O)C1CCN(C(c2cccs2)c2sc3nc(C)nn3c2O)CC1 (stereo unspecified)
inactive: growth inhibition [1] -3.2% | growth inhibition [2] 1.52% | viability increase [3] -1.54% | viability [4] 102% | viability [5] 96.4% | inhibition [6] 1.68% | RAM network inhibition [7] 1.07%

CCCN(CCC)S(=O)(=O)c1ccc(C(=O)N2CCC(=O)c3ccccc32)cc1
inactive: growth inhibition [1] -0.75% | growth inhibition [2] 1.45% | viability increase [3] -5.63% | viability [4] 81.2% | viability [5] 89.7% | inhibition [6] 2.23% | RAM network inhibition [7] 0.93%

Cc1cc(Nc2ccc(F)cc2F)n2nc(C)nc2n1
inactive: growth inhibition [1] -20.2% | growth inhibition [2] -3.57% | viability increase [3] -1.98% | viability [4] 104% | viability [5] 98.5% | inhibition [6] 0.33% | RAM network inhibition [7] 2.94%

c1ccc(-c2noc(CSc3nnnn3-c3ccccc3)n2)cc1
inactive: growth inhibition [1] -10.7% | growth inhibition [2] 22.4% | viability increase [3] 0.25% | viability [4] 97.8% | viability [5] 94% | inhibition [6] 0.485% | RAM network inhibition [7] 3.86%

Cc1cc(NC(=O)C2CC(c3ccc(F)cc3)=NO2)no1 (stereo unspecified)
inactive: growth inhibition [1] -0.42% | growth inhibition [2] -0.655% | viability increase [3] -0.18% | viability [4] 101% | viability [5] 109% | inhibition [6] -0.08% | RAM network inhibition [7] 4.62%

O=C(O)CCC(=O)N1CCc2cc(S(=O)(=O)N3CC=C(c4ccccc4)CC3)ccc21
inactive: growth inhibition [1] 5.99% | growth inhibition [2] 4.92% | viability increase [3] -2.14% | viability [4] 104% | viability [5] 93.9% | inhibition [6] 3.79% | RAM network inhibition [7] 7.9%

O=C(Cn1cnc2c(nnn2-c2ccccc2)c1=O)N1CCCc2ccccc21
inactive: growth inhibition [1] -10% | growth inhibition [2] -10.4% | viability increase [3] 0.06% | viability [4] 101% | viability [5] 101% | inhibition [6] 1.55% | RAM network inhibition [7] 5.32%

CC(=O)c1cccc(NC(=O)c2cc(C(C)C)on2)c1
inactive: growth inhibition [1] -14.6% | growth inhibition [2] 0.275% | viability increase [3] -1.46% | viability [4] 104% | viability [5] 97.7% | inhibition [6] 0.785% | RAM network inhibition [7] 0.94%

O=C(Cn1c(=O)sc2ccccc21)N1CCOCC1
inactive: growth inhibition [1] -1.21% | growth inhibition [2] -4.46% | viability increase [3] -1.06% | viability [4] 95.5% | viability [5] 102% | inhibition [6] 0.485% | RAM network inhibition [7] 0.67%

Cn1c(=O)c2c(nc(NCCc3ccccc3)n2Cc2ccc(F)cc2)n(C)c1=O
inactive: growth inhibition [1] -4.81% | growth inhibition [2] -8.86% | viability increase [3] 1.3% | viability [4] 69.8% | viability [5] 55.3% | inhibition [6] 1.03% | RAM network inhibition [7] 5.94%

CCOc1ccccc1Nc1nc2ccccc2n2cnnc12
inactive: growth inhibition [1] -17% | growth inhibition [2] -2.87% | viability increase [3] -6.33% | viability [4] 81.6% | viability [5] 85.7% | inhibition [6] 3.04% | RAM network inhibition [7] 6.66%

CC(=O)Nc1nc2c(F)cccc2s1
inactive: growth inhibition [1] -14.9% | growth inhibition [2] -3% | viability increase [3] -2.43% | viability [4] 96.5% | viability [5] 91.2% | inhibition [6] 1.6% | RAM network inhibition [7] 7.94%

CCOc1ccc(N(CC(=O)O)S(=O)(=O)c2cccnc2)cc1
inactive: growth inhibition [1] -0.125% | growth inhibition [2] -2.17% | viability increase [3] 1.18% | viability [4] 94.4% | viability [5] 102% | inhibition [6] -0.27% | RAM network inhibition [7] 7.23%

COc1ccc(CCNc2ncnc3nc[nH]c23)cc1OC
inactive: growth inhibition [1] 0.1% | growth inhibition [2] 20% | viability increase [3] -3.11% | viability [4] 82.8% | viability [5] 84.7% | inhibition [6] 0.57% | RAM network inhibition [7] 1.46%

CCCc1ccc(Oc2c(-c3ccc(O)c(C)c3O)n[nH]c2C)cc1
inactive: viability increase [3] -2.16% | viability [4] 72.3% | viability [5] 74.3% | inhibition [6] -2.1% | RAM network inhibition [7] -1.26%
active: growth inhibition [1] 93.6% | growth inhibition [2] 87.5%

O=C(c1cc(-c2ccc(O)cc2)on1)N1CCc2ccccc2C1
inactive: growth inhibition [1] -16.4% | growth inhibition [2] 15.6% | viability increase [3] -4.4% | viability [4] 93% | viability [5] 91.1% | inhibition [6] 0.875% | RAM network inhibition [7] -2.87%

Cn1c(SCC(=O)Nc2ccc(F)cc2F)nnc1-c1cccnc1
inactive: growth inhibition [1] -13.9% | growth inhibition [2] -8.12% | viability increase [3] -0.94% | viability [4] 104% | viability [5] 95% | inhibition [6] 3.28% | RAM network inhibition [7] -0.27%

CCc1noc2c1/C(=N\O)CC(c1ccccc1)C2 (stereo unspecified)
inactive: growth inhibition [1] 0.555% | growth inhibition [2] 4.22% | viability increase [3] 2.87% | viability [4] 83.3% | viability [5] 84.8% | inhibition [6] 1.78% | RAM network inhibition [7] -1.18%

c1ccc(CSc2nnc(-c3ccncc3)o2)cc1
inactive: growth inhibition [1] -3.77% | growth inhibition [2] 9.8% | viability increase [3] -2.83% | viability [4] 109% | viability [5] 96.3% | inhibition [6] 0.73% | RAM network inhibition [7] 1.96%

COc1ccc(-c2cn3c(C)c(C(=O)NCc4ccc5c(c4)OCO5)sc3n2)cc1
inactive: growth inhibition [1] -4.21% | growth inhibition [2] 7.5% | viability increase [3] -3.02% | viability [4] 99.8% | viability [5] 100% | inhibition [6] 3.06% | RAM network inhibition [7] 3.34%

CC(=O)c1ccc(OCC(O)CN2CCN(Cc3ccccc3)CC2)cc1 (stereo unspecified)
inactive: growth inhibition [1] -6.49% | growth inhibition [2] 4.36% | viability increase [3] -1.36% | viability [4] 101% | viability [5] 92.1% | inhibition [6] -0.305% | RAM network inhibition [7] 0.94%

CCc1nnc(NC(=O)CSc2nccn2-c2cccc(C)c2C)s1
inactive: growth inhibition [1] 2.46% | growth inhibition [2] 32.5% | viability increase [3] -5.37% | viability [4] 46.2% | viability [5] 42.9% | inhibition [6] 0.935% | RAM network inhibition [7] 1.37%

Fc1ccc(Nc2nc(N3CCOCC3)c3ccccc3n2)cc1
inactive: growth inhibition [1] -3.31% | growth inhibition [2] -13.7% | viability increase [3] -3.18% | viability [4] 93.5% | viability [5] 93.4% | inhibition [6] 0.45% | RAM network inhibition [7] 2.64%

Cc1nc(CNS(=O)(=O)c2ccccc2F)cs1
inactive: growth inhibition [1] -2.92% | growth inhibition [2] 0.715% | viability increase [3] -0.6% | viability [4] 94.1% | viability [5] 91.5% | inhibition [6] 0.335% | RAM network inhibition [7] -0.57%

COc1ccccc1C1(CC(=O)O)CCOC(C)(C)C1 (stereo unspecified)
inactive: growth inhibition [1] -2.27% | growth inhibition [2] -9.79% | viability increase [3] -1.61% | viability [4] 90.9% | viability [5] 92.2% | inhibition [6] 0.095% | RAM network inhibition [7] -1.44%

CCCCCn1c(=O)[nH]c2c(c1=O)CCC2
inactive: growth inhibition [1] 2.71% | growth inhibition [2] -0.545% | viability increase [3] 1.82% | viability [4] 101% | viability [5] 100% | inhibition [6] -0.56% | RAM network inhibition [7] 0.26%
